Among all 1,200 compounds or so, about 770 (64%) were called active.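 Rule for the calls: active = percent activation of the STAT3 luciferase reporter above a set limit taken from the earlier primary screen (cut at about 130% in these data); inactive = the rest.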 So high a share suggests a set chosen from earlier hits. Not all results are given here.

The test can be described thus: STAT3 reporter potentiators, retest of hits, confirmation, U3A cells, luciferase, luminescence (AID 1267).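 Note: 0% = background signal of medium plus substrate and 100% = median of IL-6 with DMSO wells.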 The settings on record: IL-6 potentiation, at 5.7 µM, active compounds read high. In a few lines: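 System: U3A STAT3::luc reporter cells. Probe or stimulus: IL-6 stimulus at 33 ng/mL final. Timing: 1 h pretreatment, 6 h IL-6, 37 °C. Measured by: luminescence of luciferase reporter. Evaluation: % potentiation versus IL-6 + DMSO. Benchmarks: high control IL-6 plus DMSO wells, media-only background wells. Repeats: triplicate.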
Consider `CCC/C(=N\O)c1c[nH]c2ccccc12`, for which the potentiation (% of control) was 143% (active).
For `COc1cc(-n2c(=S)[nH]c3ccc(C)cc3c2=O)c(Cl)cc1Cl` the value was 129% (inactive).

The values are drawn from PubChem BioAssay AID1267 (The Scripps Research Institute Molecular Screening Center, 2008).
